Source: PubChem BioAssay
DENV2 CPE: DENV2-induced cell death inhibition; DENV2-infected cells, cytopathic effect rescue, plate reader; CPE inhibition, % at 9.99 µM; hit rate 1.7% among 350,000; AID 651640; in the data active = CPE inhibition above about 20%, passing the limit was not always enough; inconclusive = no clear call, values can overlap the other calls; tested in BHK-21 cells;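 note: 0% = median of neutral control wells and 100% = median of positive control wells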
Cneo AK release: Cryptococcus neoformans lysis via adenylate kinase release | C. neoformans lysis, adenylate kinase release luminescence, 4 h; normalised: neutral wells 0, clomiphene wells 100 | lysis activity, % at 15 µM | hit rate 0.2% among 360,000 | AID 651654;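 active = mean lysis activity across replicates of at least 80%, whatever share of replicates individually reach that level; inactive = mean lysis activity below 80%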
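Material – Cryptococcus neoformans yeast cells · Quantity – 5 × 10^6 yeast cells/mL · Buffer or medium – YPD medium · Compound – single dose · Timing – 4 h static compound exposure, 37 °C, read 1 h post-reagent · Signal – adenylate kinase release luminescence · Read-out basis – lysis from increased AK signal · Benchmarks – Clomiphene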
C2C12 statin: suppressors of simvastatin-induced myotoxicity in C2C12 myotubes; ATP luminescence, 48 h; scaled: DMSO 0, geranylgeraniol control 100; rescue of ATP level, % at 7.49 µM; hit rate 0.78% among 330,000;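 active = mean ATP rescue above about 67%, or every replicate alone reaching that limit, limit read from the data, passing the limit was not always enough; inconclusive = no clear call, values can overlap the other calls; inactive = mean under the limit and some replicate under it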;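 note: myotubes were challenged with 10 µM simvastatin during compound exposure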
Xi reactivation: X-chromosome reactivation activator; XiGFP mouse fibroblasts, % GFP-positive cells imaging, 3 d; cells co-treated with 5-aza-dC sensitizer; scaled so ellipticine positive control = 100%; activation, % at 7.58 µM; hit rate 0.055% among 360,000;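 active = mean normalized replicate activation at least 10% and every replicate at or above 10%; inconclusive = only one of the two criteria met; inactive = mean below 10% and not all replicates reach 10%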;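 note: 0% = median of on-plate neutral control wells and 100% = ellipticine 6 µM median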
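System: 68-5-11 XiGFP fibroblast line; Timing: 3 days compound exposure; Compound dosing: one concentration, pinned; Benchmarks: positive control ellipticine, 6 µM final; Buffer or medium: DMEM containing 5-aza-dC.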
* = called active by the depositor; ? = inconclusive; / = no result given; ! = a repeat was not active. Only some compounds are listed: those with a hit (about 2.1% of all), similar ones and a draw of the others.

SMILES	DENV2 CPE	Cneo AK release	C2C12 statin	Xi reactivation
COc1ccc2c3c([nH]c2c1)[C@@H](CO)N(C(=O)c1ccc(F)cc1)CC31CN(Cc2cccnc2)C1	6.8	/	/	0.4
CCOC1=C2CN(S(=O)(=O)c3ccc(C)cc3)C(c3ccc(CC)cc3)CC2N(S(=O)(=O)c2ccc(C)cc2)C(c2ccc(CC)cc2)C1 (stereo not given)	-4.8	/	/	0.0
CO[C@H]1CN(C)C(=O)c2cc(NS(=O)(=O)c3ccc(C)cc3)ccc2OC[C@H](C)N(C)C[C@H]1C	9.6	115.7*	-10.0	0.4
CN1C(=O)c2cc(NS(=O)(=O)c3cccc(F)c3)ccc2OC[C@H]2O[C@@H](CC(=O)O)CC[C@@H]21	71.2*	-1.7	-15.1	0.5
CNC(=O)C[C@H]1CC[C@H]2[C@@H](COc3ccc(NC(=O)c4cc(C)on4)cc3C(=O)N2C)O1	4.0	3.3	12.6	0.0
CC(=O)N(C)C[C@H]1Oc2ncc(C#Cc3ccncc3)cc2C(=O)N([C@@H](C)CO)C[C@H]1C	?	37.4	-5.2	0.5
COc1ccc(Br)cc1-c1noc(-c2ccncc2)n1	/	-1.9	-0.2	/
Cc1ccc(S(=O)(=O)N(C)C[C@H]2OCCCC[C@H](C)Oc3ccc(NS(=O)(=O)c4ccc(Cl)cc4)cc3C(=O)N([C@@H](C)CO)C[C@@H]2C)cc1	-1.9	4.3	29.8	0.0
O=C(CN1CCOCC1)N1CCCCN2[C@H](C1)[C@@H](c1ccc(C#Cc3ccccc3F)cc1)[C@@H]2CO	-4.3	4.8	-16.0	0.1
Cc1cc(Cl)c(S(=O)(=O)Nc2ccc3c(c2)OCO3)cc1OCC(N)=O	/	-0.2	100.5*	/
Cc1ccccc1S(=O)(=O)N1CC[C@@H]2[C@@H](CO)N(C)c3ccc(-c4cccc(F)c4)cc3[C@@H]21	44.4*	-16.3	-16.4	0.1
C[C@H](CO)N1C[C@H](C)[C@H](CN(C)C(=O)NC2CCCCC2)Oc2ccc(NC(=O)Cn3cnnn3)cc2C1=O	99.0*	53.2	5.1	0.3
CN(C)C(=O)c1ccc(-c2ccc([C@H]3[C@@H](C#N)N(S(C)(=O)=O)[C@H]3CO)cc2)cc1	1.1	0.9	-1.8	0.2
C[C@@H]1CN([C@H](C)CO)C(=O)c2c(c3ccccc3n2C)-c2ccccc2CO[C@H]1CN(C)Cc1ccc2c(c1)OCCN2C	27.7*!	2.0	2.1	-0.2
Cc1cc(O)c(C(C)C)cc1NC(=O)c1ccccc1Cl	27.7*	-1.8	7.3	0.2
C[C@H]1CN([C@@H](C)CO)C(=O)CCCn2cc(nn2)CO[C@@H]1CN(C)Cc1ccc(C(=O)O)cc1	-5.6	/	/	0.0
CNc1cncc(-c2cccc(C(C)=O)c2)n1	31.3*	4.6	3.1	0.1
COCC(=O)N(C)C[C@@H]1Oc2ncc(C#CC(C)(C)O)cc2C(=O)N([C@@H](C)CO)C[C@@H]1C	23.5*	49.2	6.0	-0.5
CCOC(=O)CN1CC23C=CC(O2)C(C(=O)NCCc2ccccc2)C3C1=O (stereo not given)	21.8*	-0.1	0.3	-0.1
COc1ccc(S(=O)(=O)Nc2cccc3c2O[C@@H](CN(C)S(C)(=O)=O)[C@@H](C)CN([C@@H](C)CO)C3=O)cc1	120.1*	57.1	/	0.0
CCO[C@H]1OC(C(=O)NC2CC2)=C[C@@H](c2ccc(C(F)(F)F)cc2)[C@@H]1CCCO	24.8*!	-5.3	-24.1	0.0
Cc1noc(C)c1S(=O)(=O)Nc1ccc2c(c1)C(=O)N([C@H](C)CO)C[C@H](C)[C@H](CN(C)Cc1ccncc1)OCCCC[C@@H](C)O2	26.2*	-0.4	/	0.1
COc1ccc(C(=O)N2CCN(C(=O)c3cc(OC)c(OC)c(OC)c3)CC2)cc1	/	-1.9	107.8*	/
O=C1C(=C2CCc3ccccc32)Cc2ccccc21	-4.1	-8.2	11.3	0.0
COc1cccc(S(=O)(=O)N2C[C@H](O)COC[C@@H]3O[C@H](CC(=O)Nc4ccccc4)CC[C@H]32)c1	5.6	1.3	13.6	0.0
SMILES	DENV2 CPE	Cneo AK release	C2C12 statin	Xi reactivation
O=C([C@@H]1[C@@H](CO)[C@@H]2Cn3c(ccc(-c4cccnc4)c3=O)[C@H]1N2Cc1cccnc1)N1CCOCC1	-4.8	-1.0	-0.9	0.1
C[C@@H]1CN([C@@H](C)CO)C(=O)c2cc(NC(=O)CCCN(C)C)ccc2O[C@H]1CN(C)S(=O)(=O)c1ccc(Cl)cc1	3.9	2.6	-24.7	-0.9
C[C@@H]1CN([C@H](C)CO)C(=O)c2cccc(NS(=O)(=O)c3ccc(Cl)cc3)c2O[C@H]1CN(C)C(=O)Nc1ccc(F)cc1	/	/	-10.9	0.0
C[C@H]1CN([C@@H](C)CO)S(=O)(=O)c2ccc(Br)cc2O[C@@H]1CN(C)S(=O)(=O)c1ccccc1F	35.6*!	93.7*!	38.0	0.1
COc1cccc(-c2ccc([C@@H]3[C@H](CO)N4CCCCN(CC5CCOCC5)C[C@@H]34)cc2)c1	-4.1	-0.3	/	/
O=C(C1CCC1)N1CC2(C1)[C@@H](c1ccccc1)[C@@H](CO)N2C(=O)NC1CCCC1	31.2*	/	/	0.0
Cc1ccc(S(=O)(=O)Nc2ccc3c(c2)C(=O)N([C@@H](C)CO)C[C@@H](C)[C@@H](CN(C)Cc2ccccc2)OCCCC[C@H](C)O3)cc1	-14.2	-0.2	/	1.7
Cc1ccc(-c2noc(-c3cccs3)n2)cc1	-2.5	-7.6	2.2	/
O=C(NCc1cccs1)c1ccccc1	/	-1.4	-3.5	/
COc1ccc(Nc2nc3ccc(C)cn3c(=O)c2/C=N/O)cc1	2.5	0.9	109.2*	0.0
CCCCOc1ccc(C(=O)N/N=C/c2ccc(OCCN3CCCCC3)c(OC)c2)cc1	32.2*	-1.6	2.5	-0.1
O=C(C1CCCC1)N1CC2(C1)[C@@H](c1ccccc1)[C@@H](CO)N2Cc1ccc(Cl)cc1	-6.8	/	/	0.1
CCC(=O)N(C)C[C@@H]1Oc2cc(-c3ccccc3F)ccc2S(=O)(=O)N([C@@H](C)CO)C[C@@H]1C	9.2	-2.5	10.7	0.2
C[C@@H]1CN([C@@H](C)CO)S(=O)(=O)c2ccc(Br)cc2O[C@H]1CN(C)C(=O)CN(C)C	17.9	0.2	0.4	0.0
C[C@@H]1CN([C@@H](C)CO)C(=O)c2cc(NC(=O)C3CC3)ccc2O[C@@H]1CN(C)C(=O)NC1CCCCC1	-7.5	-0.6	7.8	-1.2
CCCNC(=O)N1[C@H](CO)[C@@H](c2ccccc2)C12CN(C(=O)C1CCCCC1)C2	84.8*	/	/	0.0
Cn1c(N)c(C(=O)COC(=O)Cc2ccc(Cl)c(Cl)c2)c(=O)n(C)c1=O	57.1*	-4.6	0.5	1.5
O=C(OCc1ccccc1Cl)c1cc([N+](=O)[O-])ccc1N1CCOCC1	?	-1.0	1.3	-0.2
O=C1c2c(Br)c(Br)c(Br)c(Br)c2C(=O)N1c1ccccn1	5.8	-0.8	27.0	0.0
